From ChEMBL document CHEMBL1131453, “Design of N-acylprolyltyrosine "tripeptoid" analogues of neurotensin as potential atypical antipsychotic agents” (J Med Chem, 1998)
Peptide text beside a SMILES is read from it. * marks the point of attachment. Nonanoyl = CCCCCCCCC(=O)*; Hexanoyl = CCCCCC(=O)*; Pentanoyl = CCCCC(=O)*

Columns and labels:
Mus musculus = assay: Compound was tested in vivo for its ability to antagonize apomorphine-induced climbing response in mice upon intraperitoneal administration; type: functional; details: ip
How it was run: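 C57BL/6 male mice, 22–25 g, adapted 1 h in wire mesh cages. Compound in saline with 3% Tween 80 given ip 15 min before apomorphine 5.0 mg/kg sc (in saline with 0.1% ascorbic acid). Climbing scored 0–4 every 2 min, 30 readings, from 15 min after apomorphine. Totals are expressed as % of vehicle control. ED50 with 95% confidence limits by log-dose linear regression, 8–16 mice per dose.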

Rattus norvegicus [1] = assay: Compound was tested in vivo for its ability to antagonize extrapolatory behavior impairment induced by DOPA in rats upon intraperitoneal administration; type: functional; details: ip
How it was run: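 Outbred albino male rats, 180–200 g, placed in a water-plunged cylinder (22 °C) and must dive under its edge within 2 min; non-escapers discarded. A day later, Madopar (100 mg/kg L-DOPA + 25 mg/kg benserazide in 3% Tween 80) is given ip 60 min before testing. Compound in saline + 3% Tween 80 is given ip 10 min before Madopar. Successful escapes are recorded. ED50 with 95% confidence limits by linear regression, eight rats per dose.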

Rattus norvegicus [2] = assay: Compound was tested in vivo for its ability to induce catalepsy in rats upon intraperitoneal administration; type: functional; details: ip
How it was run: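 Adult outbred male rats, 200–250 g, dosed ip with compound in saline containing 3% Tween 80. Forepaws placed on a bar 7 cm high (Morpurgo apparatus) at 0.5, 1.0, 1.5 and 2 h. Bar time scored 0–3, tested twice per session at 2-min intervals. Scores are given as percent of the maximal cumulative score (15).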

[3] = Acute toxicity on male outbred albino mice upon intraperitoneal administration; details: mouse, in vivo, ip
How it was run: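 Male outbred albino mice (Moscow region), 20–25 g, housed five per cage with free food and water at 21–22 °C, 40–50% humidity, 12/12 h light/dark. Single ip injection at doses up to 500–1000 mg/kg. Surviving animals were counted 2, 24 and 48 h after injection.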

In the case of CCCCCC(=O)N1CCC[C@H]1C(=O)N[C@@H](Cc1ccc(O)cc1)C(N)=O (Hexanoyl-Pro-Tyr-NH2), the ED50 (Mus musculus) is reported as 0.5 mg/kg, the ED50 (Rattus norvegicus [1]) is reported as 0.4 mg/kg and the ED50 (Rattus norvegicus [2]) is reported as greater than 500 mg/kg. The LD50 [3] was greater than 500 mg/kg.

CC(C)(C)OC(=O)N1CCC[C@H]1C(=O)N[C@@H](Cc1ccc(O)cc1)C(N)=O showed an ED50 (Mus musculus) of 2.5 mg/kg.

NC(=O)[C@H](Cc1ccc(O)cc1)NC(=O)[C@H]1CCCN1 gave an ED50 (Mus musculus) of 3.6 mg/kg.

For NC(=O)[C@H](Cc1ccc(O)cc1)NC(=O)[C@@H]1CCCN1, the ED50 (Mus musculus) was 3.4 mg/kg, the ED50 (Rattus norvegicus [1]) was 1.6 mg/kg and the ED50 (Rattus norvegicus [2]) was greater than 500 mg/kg. For the same compound, the LD50 [3] was greater than 500 mg/kg.

NC(=O)[C@@H](Cc1ccc(O)cc1)NC(=O)[C@@H]1CCCN1C(=O)Cc1ccccc1 showed an ED50 (Mus musculus) greater than 8 mg/kg.

For CCN1CCC[C@H]1CNC(=O)c1cc(S(N)(=O)=O)ccc1OC [LEVOSULPIRIDE], the ED50 (Mus musculus) was 17.5 mg/kg, the ED50 (Rattus norvegicus [1]) was 16.5 mg/kg and the ED50 (Rattus norvegicus [2]) was greater than 120 mg/kg. For the same compound, the LD50 [3] was 250 mg/kg.

Compound CCCCC(=O)N1CCC[C@H]1C(=O)N[C@@H](Cc1ccc(O)cc1)C(N)=O (Pentanoyl-Pro-Tyr-NH2) has an ED50 (Mus musculus) of 3.2 mg/kg.

For NC(=O)[C@H](Cc1ccc(O)cc1)NC(=O)[C@H]1CCCN1C(=O)Cc1ccccc1, the ED50 (Mus musculus) was 4.9 mg/kg.

With CN1CCN(C2=Nc3cc(Cl)ccc3Nc3ccccc32)CC1 [CLOZAPINE] the ED50 (Rattus norvegicus [1]) was 20 mg/kg and the ED50 (Rattus norvegicus [2]) was greater than 32 mg/kg.

For CCN1CCC[C@H]1CNC(=O)c1c(OC)ccc(Br)c1OC [REMOXIPRIDE], the ED50 (Mus musculus) was 1.2 mg/kg, the ED50 (Rattus norvegicus [1]) was 0.31 mg/kg and the ED50 (Rattus norvegicus [2]) was 8.7 mg/kg. It also gave an LD50 [3] of 302 mg/kg.

Work on CCCCCCCCC(=O)N1CCC[C@H]1C(=O)N[C@@H](Cc1ccc(O)cc1)C(N)=O (Nonanoyl-Pro-Tyr-NH2) yielded an ED50 (Mus musculus) of 0.5 mg/kg.

For NC(=O)[C@@H](Cc1ccc(O)cc1)NC(=O)[C@@H]1CCCN1, the ED50 (Mus musculus) was greater than 16 mg/kg.

For O=C(CCCN1CCC(O)(c2ccc(Cl)cc2)CC1)c1ccc(F)cc1 [HALOPERIDOL], the ED50 (Mus musculus) was 0.1 mg/kg, the ED50 (Rattus norvegicus [1]) was 0.14 mg/kg and the ED50 (Rattus norvegicus [2]) was 0.5 mg/kg. It also gave an LD50 [3] of 35 mg/kg.

With CC(C)(C)OC(=O)N1CCC[C@@H]1C(=O)N[C@@H](Cc1ccc(O)cc1)C(N)=O the ED50 (Mus musculus) was 0.4 mg/kg.

Work on NC(=O)[C@H](Cc1ccc(O)cc1)NC(=O)[C@@H]1CCCN1C(=O)Cc1ccccc1 yielded an ED50 (Mus musculus) of 2.2 mg/kg, an ED50 (Rattus norvegicus [1]) of 1.5 mg/kg and an ED50 (Rattus norvegicus [2]) greater than 1000 mg/kg. It also gave an LD50 [3] greater than 1000 mg/kg.
